Consider one compound from ChEMBL document CHEMBL1770061, “Synthesis and antiproliferative activity of new cytotoxic azanaphthoquinone pyrrolo-annelated derivatives: Part II” (Bioorg Med Chem Lett, 2011).

The structures appear in SMILES notation. The source made the active and inactive calls. The rule behind the calls is not given here.

Common to all, as to type: functional
In one experiment the test system is KB. The experiment is described as follows: Antiproliferative activity against human KB/HeLa cells assessed as growth inhibition at 3.16 ug/ml after 48 hrs by XTT assay. The gist of the method: (§1)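 This is the same 48 h XTT assay: 10-point half-log series, 0.3% final DMSO, 3 h XTT/PMS, A490, with untreated cells as 0% and blanks as 100% inhibition. Inhibition at the highest tested concentration was scored as none (<30%) or moderate (≥30%).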

Another experiment has as its system SK-OV-3. Briefly: Antiproliferative activity against human SKOV3 cells assessed as growth inhibition at 3.16 ug/ml after 48 hrs by XTT assay. The method in brief:
as §1
(In general: Tetrazolium dyes change colour on reduction, which living cells bring about.)

In the next experiment the test system is SF-268. Briefly: Antiproliferative activity against human SF268 cells assessed as growth inhibition at 3.16 ug/ml after 48 hrs by XTT assay. The gist of the method: as §1
The subject of a further experiment is NCI-H460. Briefly: Antiproliferative activity against human NCI-H460 cells assessed as growth inhibition at 3.16 ug/ml after 48 hrs by XTT assay. The method in brief: as §1
Experiment [1] in a line: (§2) Antiproliferative activity against human RKOp27 cells assessed as growth inhibition at 3.16 ug/ml after 48 hrs by XTT assay. To be noted: RKOp27, 48 h. The gist of the method: as §1
The subject of the next experiment is RKOp27. The description is as §2. The gist of the method:
as §1

Experiment [2] in a line: (§3) Antiproliferative activity against human RKOp27IND cells assessed as growth inhibition at 3.16 ug/ml after 48 hrs by XTT assay. The method in brief: as §1
The species named for the next experiment is Homo sapiens. The description is as §3. The gist of the method:
as §1

`CN(C)CCc1cn(CCOS(C)(=O)=O)c2c1C(=O)c1ccncc1C2=O`: the inhibition result with KB, in the experiment on SK-OV-3, in the experiment on SF-268, with NCI-H460, with RKOp27 and in the experiment filed under Homo sapiens was “inactive” in each case. The inhibition at 3.16 µg/mL was less than 30% with NCI-H460 (NCI-H460, 48 h); less than 30% in experiment [1]; less than 30% in experiment [2].

The inhibition is how much of the control response was suppressed.
